Columns and labels:
Trypanosoma cruzi [1] = test: Inhibition of Trypanosoma cruzi N-terminus His-tagged trans-Sialidase using MuNANA as substrate at 0.5 mM after 10 mins by fluorometric analysis
Procedure, shortened: (§1)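 Recombinant His-tagged 70 kDa enzyme truncated of C-terminal repeats, retaining catalytic N-terminal domain. Triplicate wells: pH 7.4 phosphate buffer, enzyme and inhibitor (added as 4.0 or 2.0 mM solution, 1.0 or 0.5 mM final) preincubated 10 min at 26 °C; MuNANA added at 0.1 mM final. Released methylumbelliferone fluorescence (ex 360/em 460 nm) read after 10 min; percent inhibition.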

[2] = Cytotoxicity against C57BL/6 mouse spleen cells assessed as cell death at 0.5 mM after 24 hrs by propidium iodide staining-based flow cytometric analysis; details: 500 µM
Procedure, shortened: (§2)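 Spleen cells from C57BL/6 mice, red cells lysed 5 min (Tris-HCl pH 7.5/ammonium chloride), in RPMI 1640 with 10% FBS at 5×10^5 cells/well, exposed to a range of compound concentrations for 24 h at 37 °C. Tween 20 at 0.5% as death control. Stained with 10 µg/mL propidium iodide, read by flow cytometry.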

Trypanosoma cruzi [3] = test: Inhibition of Trypanosoma cruzi N-terminus His-tagged trans-Sialidase using MuNANA as substrate at 1 mM after 10 mins by fluorometric analysis; procedure, shortened: as §1
Trypanosoma cruzi [4] = test: Antitrypanosomal activity against Trypanosoma cruzi […] infected in monkey LLC-MK2 cells after 4 days by beta-galactosidase reporter gene assay; type: functional, organism-based; details: LLC-MK2, 96 h
Procedure, shortened: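 LLC-MK2 cells in phenol-red-free RPMI with 10% FBS, 2×10^3/well, grown 24 h, then infected with 1×10^4 trypomastigotes of T. cruzi Tulahuen expressing E. coli β-galactosidase; compounds added 24 h later (0.5 mM–3.5 µM) for 4 days. Lysed with PBS/0.5% Triton X-100 containing 100 µM CPRG, 4 h at 37 °C, A570. Concentration giving 50% trypanocidal activity reported as IC50.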

[5] = Cytotoxicity against C57BL/6 mouse spleen cells assessed as cell death at 250 to 780 uM mM after 24 hrs by propidium iodide staining-based flow cytometric analysis; details: 7.8 µM, in the assay text read “250 to 7.8 uM” for “250 to 780 uM mM”; procedure, shortened: as §2
[6] = (§3) Inhibition of Trypanosoma cruzi trans-Sialidase
[7] = Binding affinity to Trypanosoma cruzi trans-Sialidase by surface plasmon resonance assay
Trypanosoma cruzi [8] = test: as §3; details: concentration not given here
[9] = Cytotoxicity against C57BL/6 mouse spleen cells assessed as cell death at 500 to 780 uM mM after 24 hrs by propidium iodide staining-based flow cytometric analysis; details: 7.8 µM, in the assay text read “500 to 7.8 uM” for “500 to 780 uM”; procedure, shortened: as §2

Structure (SMILES)	inhibition (Trypanosoma cruzi [1]) [%]	inhibition (Trypanosoma cruzi [3]) [%]	IC50 (Trypanosoma cruzi [4]) [µM]	IC50 [6] [µM]	also measured
CC(=O)N[C@H]1[C@H]([C@H](O)[C@H](O)CO)O[C@@](OCc2cn(C[C@H]3O[C@H](O)[C@H](O)[C@@H](O)[C@H]3O)nn2)(C(=O)O)C[C@@H]1O	30	91	260		Activity [2]: 55%; Activity [5]: Non-toxic
Cc1ccc(S(=O)(=O)Nc2cccc(C(=O)/C=C/c3ccc(O)c(O)c3)c2)cc1				2.5	
CO[C@H]1O[C@H](CO)[C@H](O)[C@H](OCc2cn(C(C(=O)O)C(C)O)nn2)[C@H]1O (some centres undefined)	1.5	5	369		Activity [2]: > 80%
Cc1ccc(S(=O)(=O)Nc2ccc(C(=O)/C=C/c3ccc(O)c(O)c3)cc2)cc1				0.9	
O=c1c(O)c(-c2cc(O)c(O)c(O)c2)oc2cc(O)cc(O)c12 [MYRICETIN]				0.58	
CC(=O)N[C@H]1[C@H]([C@H](O)[C@H](O)CO)O[C@@](OCc2cn([C@@H]3O[C@H](CO)[C@H](O)[C@H](O)[C@H]3O)nn2)(C(=O)O)C[C@@H]1O	1.5	88	475		Activity [2]: > 80%
CC(=O)N[C@H]1[C@H]([C@H](O)[C@H](O)CO)O[C@@](CCCc2ccccc2)(C(=O)O)C[C@@H]1O					Kd [7]: 160 µM
CCCCCCCCO[C@@H]1O[C@H](CO)[C@H](O)[C@H](O)[C@H]1O					inhibition (Trypanosoma cruzi [8]): 84%
CC(=O)N[C@H]1[C@H]([C@H](O)[C@H](O)CO)O[C@@](OCc2cn([C@@H]3[C@@H](O)[C@@H](O)O[C@H](CO)[C@H]3O)nn2)(C(=O)O)C[C@@H]1O	1.5	67	726		Activity [9]: Non-toxic
Cc1ccc(S(=O)(=O)N2c3ccccc3C(=O)C3=Cc4cc(O)c(O)c5c(O)c(O)cc(c45)C32)cc1 (centres undefined)				0.6	
CCCCCCCCO[C@@H]1O[C@H](COC)[C@H](O)[C@H](O)[C@H]1O					inhibition (Trypanosoma cruzi [8]): 75%
CC(=O)N[C@H]1[C@H]([C@H](O)[C@H](O)CO)O[C@@](OCc2cn([C@H]3[C@@H](O)[C@H](O)O[C@H](CO)[C@@H]3O)nn2)(C(=O)O)C[C@@H]1O	1.5	69	> 2000		Activity [9]: Non-toxic
O=C(Cn1ccnc1[N+](=O)[O-])NCc1ccccc1 [BENZNIDAZOLE]			125		

From ChEMBL document CHEMBL1926571, “Design, synthesis and the effect of 1,2,3-triazole sialylmimetic neoglycoconjugates on Trypanosoma cruzi and its cell surface trans-sialidase” (Bioorg Med Chem, 2012)
